Data taken from ChEMBL document CHEMBL1275604, “Identification of TEM-135 beta-lactamase in penicillinase-producing Neisseria gonorrhoeae strains in Japan” (2010).
≈ marks a conversion by molar mass, not a printed value.

Tests used:
Type in all cases: functional
Neisseria gonorrhoeae [1] = experiment: Antimicrobial activity against […] Neisseria gonorrhoeae NGON 08-041 expressing beta-lactamase TEM-1, MLST type ST-1584 and MAST type ST-1478 by agar dilution method
Summary of the method: (§1)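 Clinical PPNG isolates from one Tokyo hospital, collected 2000–2008 and flagged as penicillinase producers by nitrocefin test. MICs of penicillin, cefixime and ceftriaxone were determined by agar dilution per an earlier method. Isolates were typed by MLST and MAST. The bla gene was PCR-amplified (annealing at 60°C, 30 cycles) and sequenced to assign the TEM allele.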

Neisseria gonorrhoeae [2] = experiment: Antimicrobial activity against […] Neisseria gonorrhoeae NGON 08-044 expressing beta-lactamase TEM-1, MLST type ST-7823 and MAST type ST-1288 by agar dilution method; summary of the method: as §1
Neisseria gonorrhoeae [3] = experiment: Antimicrobial activity against […] Neisseria gonorrhoeae NGON 08-043 expressing beta-lactamase TEM-1, MLST type ST-7823 and MAST type ST-1288 by agar dilution method; summary of the method: as §1
Neisseria gonorrhoeae [4] = experiment: Antimicrobial activity against […] Neisseria gonorrhoeae NGON 08-003 expressing beta-lactamase TEM-135, MLST type ST-7823 and MAST type ST-4013 by agar dilution method; summary of the method: as §1
Neisseria gonorrhoeae [5] = experiment: Antimicrobial activity against […] Neisseria gonorrhoeae NGON 00-002 expressing beta-lactamase TEM-1, MLST type ST-1590 and MAST type ST-270 by agar dilution method; summary of the method: as §1
Neisseria gonorrhoeae [6] = experiment: Antimicrobial activity against […] Neisseria gonorrhoeae NGON 04-025 expressing beta-lactamase TEM-135, MLST type ST-1597 and MAST type ST-1549 by agar dilution method
Neisseria gonorrhoeae [7] = experiment: Antimicrobial activity against […] Neisseria gonorrhoeae NGON 05-042 expressing beta-lactamase TEM-1, MLST type ST-1588 and MAST type ST-4012 by agar dilution method
Neisseria gonorrhoeae [8] = experiment: Antimicrobial activity against […] Neisseria gonorrhoeae NGON 06-041 expressing beta-lactamase TEM-1, MLST type ST-1588 and MAST type ST-4012 by agar dilution method
Neisseria gonorrhoeae [9] = experiment: Antimicrobial activity against […] Neisseria gonorrhoeae NGON 08-046 expressing beta-lactamase TEM-1, MLST type ST-1584 and MAST type ST-1478 by agar dilution method
Neisseria gonorrhoeae [10] = experiment: Antimicrobial activity against […] Neisseria gonorrhoeae NGON 00-027 expressing beta-lactamase TEM-1, MLST type ST-1921 and MAST type ST-1817 by agar dilution method; summary of the method: as §1

SMILES: CO/N=C(\C(=O)N[C@@H]1C(=O)N2C(C(=O)O)=C(CSc3nc(=O)c(O)nn3C)CS[C@H]12)c1csc(N)n1 [CEFTRIAXONE]
- MIC (Neisseria gonorrhoeae [1]): 0.004 µg/mL (≈ 0.00721 µM)
- MIC (Neisseria gonorrhoeae [2]): 0.064 µg/mL (≈ 0.115 µM)
- MIC (Neisseria gonorrhoeae [3]): 0.064 µg/mL (≈ 0.115 µM)
- MIC (Neisseria gonorrhoeae [4]): 0.032 µg/mL (≈ 0.0577 µM)
- MIC (Neisseria gonorrhoeae [5]): 0.016 µg/mL (≈ 0.0289 µM)
- MIC (Neisseria gonorrhoeae [6]): ≤ 0.004 µg/mL
- MIC (Neisseria gonorrhoeae [7]): 0.064 µg/mL (≈ 0.115 µM)
- MIC (Neisseria gonorrhoeae [8]): 0.032 µg/mL (≈ 0.0577 µM)
- MIC (Neisseria gonorrhoeae [9]): 0.032 µg/mL (≈ 0.0577 µM)
- MIC (Neisseria gonorrhoeae [10]): 0.008 µg/mL (≈ 0.0144 µM)

SMILES: CC1(C)S[C@@H]2[C@H](NC(=O)Cc3ccccc3)C(=O)N2[C@H]1C(=O)O [PENICILLIN G]
- MIC (Neisseria gonorrhoeae [1]): 64 µg/mL (≈ 191 µM)
- MIC (Neisseria gonorrhoeae [2]): > 64 µg/mL
- MIC (Neisseria gonorrhoeae [3]): > 64 µg/mL
- MIC (Neisseria gonorrhoeae [4]): > 64 µg/mL
- MIC (Neisseria gonorrhoeae [5]): 16 µg/mL (≈ 47.8 µM)
- MIC (Neisseria gonorrhoeae [6]): > 64 µg/mL
- MIC (Neisseria gonorrhoeae [7]): 64 µg/mL (≈ 191 µM)
- MIC (Neisseria gonorrhoeae [8]): 32 µg/mL (≈ 95.7 µM)
- MIC (Neisseria gonorrhoeae [9]): 64 µg/mL (≈ 191 µM)
- MIC (Neisseria gonorrhoeae [10]): > 64 µg/mL

SMILES: C=CC1=C(C(=O)O)N2C(=O)[C@@H](NC(=O)/C(=N\OCC(=O)O)c3csc(N)n3)[C@H]2SC1 [CEFIXIME]
- MIC (Neisseria gonorrhoeae [1]): 0.008 µg/mL (≈ 0.0176 µM)
- MIC (Neisseria gonorrhoeae [2]): 0.064 µg/mL (≈ 0.141 µM)
- MIC (Neisseria gonorrhoeae [3]): 0.064 µg/mL (≈ 0.141 µM)
- MIC (Neisseria gonorrhoeae [4]): 0.032 µg/mL (≈ 0.0706 µM)
- MIC (Neisseria gonorrhoeae [5]): 0.032 µg/mL (≈ 0.0706 µM)
- MIC (Neisseria gonorrhoeae [6]): 0.004 µg/mL (≈ 0.00882 µM)
- MIC (Neisseria gonorrhoeae [7]): 0.25 µg/mL (≈ 0.551 µM)
- MIC (Neisseria gonorrhoeae [8]): 0.25 µg/mL (≈ 0.551 µM)
- MIC (Neisseria gonorrhoeae [9]): 0.25 µg/mL (≈ 0.551 µM)
- MIC (Neisseria gonorrhoeae [10]): 0.008 µg/mL (≈ 0.0176 µM)
